One compound from publication PMC4547362 (Molecular cancer therapeutics, 2015) can be followed below.

One data set concerns CWR22Rv1 cells. Description: Nucleosomal DNA fragmentation ELISA, CWR22Rv1. Type of data set: cell-based, human. To be noted: 25 μM, 24 h, CWR22Rv1, parallel wells. (In general: ELISA stands for enzyme-linked immunosorbent assay.)
The subject of data set [1] is CWR22Rv1 xenograft tumors. Description: CWR22Rv1 prostate cancer xenograft tumor growth in nude mice. To be noted: for decrease of nuclear Stat5a/b content in tumors: compared to vehicle (HPC). Type of data set: in vivo. A digest of the protocol:
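Castrated male athymic nude mice got 60-day sustained-release DHT pellets 3 days before s.c. flank inoculation of 1.5 × 10⁷ CWR22Rv1 cells in Matrigel (one tumor/mouse). After one week, mice were randomised (10/group) to daily i.p. test compound in 0.3% HPC (25, 50, 100 mg/kg), HPC alone or no treatment for 10 days. Tumors were measured three times weekly; volume = 3.14 × length × width × depth/6. Nuclear Stat5/Stat3 in harvested tumors were compared by mixed-model ANOVA with Bonferroni-adjusted pairwise tests.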

For data set [2], the target named is T1, Stat5a/b (Homo sapiens, UniProt P42229+P51692). Description: Cell-based immunoassay for tyrosine-phosphorylated Stat5a/b in T47D cells. The following applies: read-out: IC50, phosphorylation of Stat5a/b, 2 h, then hPrl.
T1 sequence (P51692 whole entry, one chain of several): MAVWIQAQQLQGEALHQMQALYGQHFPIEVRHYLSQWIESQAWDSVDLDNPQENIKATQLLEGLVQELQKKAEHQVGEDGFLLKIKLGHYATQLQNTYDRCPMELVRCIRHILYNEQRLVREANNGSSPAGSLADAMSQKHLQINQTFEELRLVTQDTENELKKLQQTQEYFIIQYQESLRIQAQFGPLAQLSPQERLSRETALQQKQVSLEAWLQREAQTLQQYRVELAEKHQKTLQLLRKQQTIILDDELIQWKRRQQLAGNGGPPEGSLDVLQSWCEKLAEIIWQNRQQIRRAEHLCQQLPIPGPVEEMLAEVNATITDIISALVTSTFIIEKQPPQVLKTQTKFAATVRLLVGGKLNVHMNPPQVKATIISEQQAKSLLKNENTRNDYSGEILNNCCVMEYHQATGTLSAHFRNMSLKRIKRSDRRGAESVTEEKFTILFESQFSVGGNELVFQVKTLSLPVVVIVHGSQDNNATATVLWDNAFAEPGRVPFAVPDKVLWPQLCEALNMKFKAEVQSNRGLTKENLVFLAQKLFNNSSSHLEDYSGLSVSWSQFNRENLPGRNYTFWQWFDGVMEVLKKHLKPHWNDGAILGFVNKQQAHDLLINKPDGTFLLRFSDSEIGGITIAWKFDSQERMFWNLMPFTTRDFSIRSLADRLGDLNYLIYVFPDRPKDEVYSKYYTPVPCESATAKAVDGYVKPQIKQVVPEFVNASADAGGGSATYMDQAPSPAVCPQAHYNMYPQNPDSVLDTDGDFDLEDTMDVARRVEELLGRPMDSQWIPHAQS
Data set [3] relates to K562, KCL22 and BV173 cells (parental and imatinib-resistant). The data set can be described thus: Growth of CML cell lines, trypan blue cell counts and colony formation. To be noted: 5 μM, trypan blue exclusion and colony formation assay. Type of data set: cell-based.
For data set [4], the system named is A549, CAPAN, T47D, HT1080, HepG2, COS-7, RC170N, CWR22Rv1, K562 cells. The format is cell-based.
The next data set concerns Bcl-xL and cyclin D1. The data set can be described thus: Expression of Stat5a/b target genes cyclin D1 and Bcl-xL in PC cells, immunoblot. Type of data set: cell-based, human. The following applies: CWR22Rv1 and LNCaP cells, 48 h or 25 μM time course. (Immunoblotting shows a protein as a band on a membrane.)
For data set [5], the target named is Stat5a/b (Mus musculus, UniProt P42230+P42232). Type of data set: cell-based. The following applies: read-out: IC50, phosphorylation of Stat5a/b; HC-11 cells, 2 h, then hPrl 30 min.
Stat5a/b (Mus musculus, UniProt P42230+P42232), sequence (P42230 whole entry): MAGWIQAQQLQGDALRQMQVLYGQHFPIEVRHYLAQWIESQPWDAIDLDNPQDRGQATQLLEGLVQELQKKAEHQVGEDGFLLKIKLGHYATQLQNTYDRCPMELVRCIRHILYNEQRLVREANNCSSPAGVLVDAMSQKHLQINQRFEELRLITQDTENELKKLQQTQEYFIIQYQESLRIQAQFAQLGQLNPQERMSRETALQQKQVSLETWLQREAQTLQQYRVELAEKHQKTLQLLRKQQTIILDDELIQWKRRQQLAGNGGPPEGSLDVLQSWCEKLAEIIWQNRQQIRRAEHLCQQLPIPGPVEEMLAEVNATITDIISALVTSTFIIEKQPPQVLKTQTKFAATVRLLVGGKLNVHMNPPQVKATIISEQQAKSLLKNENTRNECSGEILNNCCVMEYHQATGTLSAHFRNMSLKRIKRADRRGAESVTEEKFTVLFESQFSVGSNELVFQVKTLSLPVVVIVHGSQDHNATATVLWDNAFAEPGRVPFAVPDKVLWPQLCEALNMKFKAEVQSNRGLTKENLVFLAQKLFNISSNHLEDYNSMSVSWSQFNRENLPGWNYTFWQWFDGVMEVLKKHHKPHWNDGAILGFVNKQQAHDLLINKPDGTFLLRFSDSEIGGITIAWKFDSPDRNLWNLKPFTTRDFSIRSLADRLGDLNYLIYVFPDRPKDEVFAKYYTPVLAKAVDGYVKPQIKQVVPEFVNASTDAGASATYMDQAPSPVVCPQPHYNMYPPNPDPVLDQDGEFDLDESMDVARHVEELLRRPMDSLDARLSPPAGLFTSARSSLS
Stat5a/b (Mus musculus, UniProt P42230+P42232), sequence (P42232 whole entry): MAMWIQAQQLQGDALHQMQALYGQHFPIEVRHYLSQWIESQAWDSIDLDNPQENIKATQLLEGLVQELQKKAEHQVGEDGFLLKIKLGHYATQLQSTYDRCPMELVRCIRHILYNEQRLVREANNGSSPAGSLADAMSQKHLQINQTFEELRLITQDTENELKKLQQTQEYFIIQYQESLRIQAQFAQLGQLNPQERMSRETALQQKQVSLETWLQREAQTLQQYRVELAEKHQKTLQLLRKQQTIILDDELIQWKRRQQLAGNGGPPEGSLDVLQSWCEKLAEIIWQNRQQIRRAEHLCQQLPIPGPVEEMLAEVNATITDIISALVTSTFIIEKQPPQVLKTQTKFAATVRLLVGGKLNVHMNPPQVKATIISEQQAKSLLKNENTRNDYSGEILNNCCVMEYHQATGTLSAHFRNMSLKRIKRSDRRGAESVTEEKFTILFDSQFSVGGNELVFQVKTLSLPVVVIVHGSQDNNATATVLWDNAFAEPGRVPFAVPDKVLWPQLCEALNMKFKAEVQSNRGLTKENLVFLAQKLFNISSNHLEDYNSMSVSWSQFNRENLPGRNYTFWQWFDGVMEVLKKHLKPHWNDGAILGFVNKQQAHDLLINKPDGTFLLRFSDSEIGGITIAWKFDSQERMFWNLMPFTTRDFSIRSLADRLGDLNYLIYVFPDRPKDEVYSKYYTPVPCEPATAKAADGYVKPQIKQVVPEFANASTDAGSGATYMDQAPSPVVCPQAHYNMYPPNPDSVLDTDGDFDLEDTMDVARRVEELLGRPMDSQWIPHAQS
The target of a further data set is Jak2 (Homo sapiens, UniProt O60674). The data set can be described thus: Jak2 phosphorylation in CWR22Rv1 cells, immunoprecipitation and immunoblot. The format is cell-based.
Another data set relates to panel of 50 kinases. Description: Kinase activity profiling. The format is biochemical. To be noted: 1 μM final concentration. A digest of the protocol: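 Split-luciferase binding format, with the test compound first checked for false-positive activity against split-luciferase. Each Cfluc-kinase was co-translated with Fos-Nfluc in rabbit reticulocyte lysate at 30 C for 90 min. Lysate was incubated 30 min at room temperature with DMSO or 1 μM (final) test compound, then 1 h with a kinase-specific probe.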

The test system of data set [6] is CML-blast crisis cell lines. Description: Cell cycle analysis of CML cells. Type of data set: cell-based. To be noted: 5 μM, 48 h.
Data set [7] addresses T2, Stat5a (Homo sapiens, UniProt P42229).
T2 sequence (P42229 1-794): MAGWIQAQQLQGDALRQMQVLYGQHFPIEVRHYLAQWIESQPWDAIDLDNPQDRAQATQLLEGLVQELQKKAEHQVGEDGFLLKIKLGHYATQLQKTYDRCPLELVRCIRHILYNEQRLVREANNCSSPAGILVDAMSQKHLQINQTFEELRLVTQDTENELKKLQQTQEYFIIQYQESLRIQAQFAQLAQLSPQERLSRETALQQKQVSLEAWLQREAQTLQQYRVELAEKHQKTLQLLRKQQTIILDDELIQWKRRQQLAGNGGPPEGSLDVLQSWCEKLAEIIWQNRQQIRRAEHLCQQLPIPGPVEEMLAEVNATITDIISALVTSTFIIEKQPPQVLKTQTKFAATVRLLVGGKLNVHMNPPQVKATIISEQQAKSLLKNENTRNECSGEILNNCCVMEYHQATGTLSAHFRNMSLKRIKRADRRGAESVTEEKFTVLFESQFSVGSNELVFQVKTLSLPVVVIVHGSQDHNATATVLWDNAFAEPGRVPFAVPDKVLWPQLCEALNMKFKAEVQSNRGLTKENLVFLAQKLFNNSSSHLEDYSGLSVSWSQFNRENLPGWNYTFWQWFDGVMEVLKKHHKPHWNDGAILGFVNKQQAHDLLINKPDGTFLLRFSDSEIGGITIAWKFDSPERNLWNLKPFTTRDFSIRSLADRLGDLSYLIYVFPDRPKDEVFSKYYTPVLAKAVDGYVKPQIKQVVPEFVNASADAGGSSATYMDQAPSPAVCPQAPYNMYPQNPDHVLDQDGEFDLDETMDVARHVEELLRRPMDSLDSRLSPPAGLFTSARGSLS
The data set can be described thus: Prl-induced nuclear translocation of Stat5a in PC-3 cells, immunofluorescence. To be noted: 2 h, hPrl 10 nM 30 min. Type of data set: cell-based. In outline:
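PC-3 cells were infected with adenoviral wild-type Stat5a and prolactin receptor (MOI 4), serum-starved, pretreated 2 h with test compound or control compound, and stimulated 30 min with 10 nM prolactin. Fixed cells were stained with rabbit anti-Stat5 pAb (1:200) and fluorescein goat anti-rabbit IgG (1:200).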

Data set [8] addresses T3, Stat3 (Homo sapiens, UniProt P40763). The data set can be described thus: Stat3 luciferase reporter assay in LNCaP cells. Type of data set: cell-based. To be noted: 6.0 μM, IL-6 50 ng/ml 16 h. In outline:
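LNCaP cells were co-transfected with Stat3 (0.25 μg), IL-6 receptor (0.25 μg), Stat3-luciferase reporter (0.5 μg) and a normalisation plasmid (0.025 μg). Cells were serum-starved 10 h, pretreated with 6.0 μM test compound or control compound, and stimulated 16 h with 50 ng/ml IL-6. Relative luciferase activity is reported as the mean ± S.E. of three independent experiments run in triplicate.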

For the next data set, the target named is PAK1/2 (Homo sapiens, UniProt Q13153+Q13177).
PAK1/2, sequence (Q13153 whole entry): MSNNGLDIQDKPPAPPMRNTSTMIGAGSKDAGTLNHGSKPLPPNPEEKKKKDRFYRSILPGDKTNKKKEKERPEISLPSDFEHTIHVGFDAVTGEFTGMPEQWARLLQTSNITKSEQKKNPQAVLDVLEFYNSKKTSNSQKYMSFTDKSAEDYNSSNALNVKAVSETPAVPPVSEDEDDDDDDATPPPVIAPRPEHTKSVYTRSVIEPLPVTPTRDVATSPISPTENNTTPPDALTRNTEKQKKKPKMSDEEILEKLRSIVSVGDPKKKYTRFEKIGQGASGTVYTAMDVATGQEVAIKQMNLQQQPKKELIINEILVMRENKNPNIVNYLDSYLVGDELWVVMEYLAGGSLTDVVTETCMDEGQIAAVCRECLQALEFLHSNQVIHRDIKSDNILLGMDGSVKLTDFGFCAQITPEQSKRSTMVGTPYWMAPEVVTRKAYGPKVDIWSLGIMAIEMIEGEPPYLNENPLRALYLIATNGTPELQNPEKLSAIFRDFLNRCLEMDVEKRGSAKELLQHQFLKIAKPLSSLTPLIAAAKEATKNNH
PAK1/2, sequence (Q13177 whole entry): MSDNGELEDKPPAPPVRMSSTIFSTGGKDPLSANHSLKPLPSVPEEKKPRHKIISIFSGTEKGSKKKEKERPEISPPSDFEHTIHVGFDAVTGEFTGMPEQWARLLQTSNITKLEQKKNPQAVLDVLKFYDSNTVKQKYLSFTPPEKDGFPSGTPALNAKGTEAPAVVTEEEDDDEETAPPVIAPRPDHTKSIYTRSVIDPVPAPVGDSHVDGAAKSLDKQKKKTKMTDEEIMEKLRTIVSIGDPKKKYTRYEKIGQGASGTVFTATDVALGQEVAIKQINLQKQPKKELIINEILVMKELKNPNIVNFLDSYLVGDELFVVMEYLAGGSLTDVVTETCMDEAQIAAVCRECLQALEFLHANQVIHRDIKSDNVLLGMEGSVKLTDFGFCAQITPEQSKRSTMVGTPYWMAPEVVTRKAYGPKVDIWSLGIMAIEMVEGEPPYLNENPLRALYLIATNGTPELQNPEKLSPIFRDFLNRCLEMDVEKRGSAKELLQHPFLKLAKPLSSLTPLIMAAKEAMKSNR
For data set [9], the target named is T2, Stat5a. The data set can be described thus: Stat5a dimerization by co-immunoprecipitation in PC-3 cells. Type of data set: cell-based. To be noted: read-out: IC50, Stat5a dimerization, FLAG- and MYC-tagged Stat5a, hPrl 10 nM 30 min.
In data set [10] the target is T2, Stat5a. Description: Stat5a luciferase reporter gene assay. The format is cell-based. The following applies: read-out: IC50, transcriptional activity of Stat5a; PC-3 cells, β-casein-luciferase, hPrl 10 nM 16 h. On the technique in general: Reporter assays use an easily measured gene product as a stand-in for the process of interest.
Data set [11] deals with T1, Stat5a/b. Description: Bcr-Abl-driven Stat5a/b phosphorylation in K562 cells, immunoblot. The format is cell-based. The following applies: 3 h.
Data set [12] addresses T3, Stat3. The data set can be described thus: IL-6-induced Stat3 nuclear translocation in DU145 cells, immunofluorescence. The following applies: IL-6 5 nM, IST5-002 even at 50 μM. The format is cell-based.

Structures are written as SMILES.

T3 sequence (P40763 whole entry): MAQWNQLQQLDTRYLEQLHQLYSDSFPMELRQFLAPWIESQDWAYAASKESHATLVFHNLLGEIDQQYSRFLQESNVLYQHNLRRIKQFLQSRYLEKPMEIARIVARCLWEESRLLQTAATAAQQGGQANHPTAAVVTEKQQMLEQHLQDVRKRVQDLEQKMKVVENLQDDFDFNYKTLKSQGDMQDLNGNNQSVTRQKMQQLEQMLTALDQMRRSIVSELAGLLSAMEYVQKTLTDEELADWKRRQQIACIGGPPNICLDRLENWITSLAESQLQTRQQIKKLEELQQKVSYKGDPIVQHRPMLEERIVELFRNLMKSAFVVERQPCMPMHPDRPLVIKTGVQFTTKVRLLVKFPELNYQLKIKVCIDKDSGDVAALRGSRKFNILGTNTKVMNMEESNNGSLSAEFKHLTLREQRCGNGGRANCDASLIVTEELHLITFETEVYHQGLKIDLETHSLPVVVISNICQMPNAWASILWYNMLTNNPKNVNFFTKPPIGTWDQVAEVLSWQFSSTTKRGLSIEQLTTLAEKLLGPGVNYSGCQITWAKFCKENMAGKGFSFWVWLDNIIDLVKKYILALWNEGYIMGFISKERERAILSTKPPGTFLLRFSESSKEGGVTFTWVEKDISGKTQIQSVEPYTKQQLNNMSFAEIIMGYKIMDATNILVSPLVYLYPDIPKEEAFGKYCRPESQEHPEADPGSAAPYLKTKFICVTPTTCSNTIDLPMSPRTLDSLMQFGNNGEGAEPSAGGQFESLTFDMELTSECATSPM

On to `O=P(O)(O)OC[C@H]1O[C@@H](n2cnc3c(NCc4ccccc4)ncnc32)[C@H](O)[C@@H]1O` [IST5-002, N6-benzyladenosine-5-monophosphate], for which the “increase of nucleosomal DNA fragmentation” value in the data set on CWR22Rv1 cells was 230%. Further, the “decrease of nuclear Stat5a/b content in tumors” value in [1] (25 mg/kg i.p. daily) is reported as 60%; in data set [1] (50 mg/kg i.p. daily), 78%; in data set [1] (100 mg/kg i.p. daily), 90%. Moreover, the Tumor growth result in data set [1] (25, 50 or 100 mg/kg i.p. daily, all treatment groups vs control groups) is reported as “significantly (P<0.001) suppressed”. Also, in data set [1] (IST5-002 groups vs. vehicle), the “viable tumor cells in xenograft tumors” value is given as “massive loss of viable tumor cells”. Moreover, the “Intratumor levels of nuclear Stat3” value in [1] (any of the doses tested) was “not altered”. Further, the IC50 on Stat5a/b [2] came out at 24.8 µM; at Stat5a/b [5], 12 µM; at Stat5a [9] it was 11 µM; at Stat5a [10] it was 1.5 µM. In addition, the “growth of imatinib-sensitive and -resistant CML cells” value in data set [3] is “blocked the growth”. Moreover, in data set [4] (A549, CAPAN, T47D, HT1080, HepG2, COS-7), the “viability of cell lines from other tissues” value is “not affected”. Further, the “viability of cells with high Stat5a/b activation” value in [4] (CWR22Rv1 and K562, side-by-side) is listed as “suppressed viability”. Also, the “viability of cell lines with low or no Stat5a/b activation” value in data set [4] (RC170N normal prostate epithelial cell line, HT1080) is “did not affect viability”. Besides, in the data set with Bcl-xL and cyclin D1, the “expression of Bcl-xL and cyclin D1” value is “reduced expression”. The “Phosphorylation of Jak2” value at Jak2 is “unaffected”. Moreover, the “inhibition of kinases in a panel of 50 kinases” value in the data set with panel of 50 kinases is “no specific inhibition”. Also, the “apoptosis in cell cycle analysis” value in [6] is given as “increase in apoptosis”. Further, the “concentration that abrogated Stat5a nuclear translocation” value at Stat5a [7] came to 15 µM. Also, the “transcriptional activity of Stat3” value at Stat3 [8] was “failed to block”. The “activity of PAK1/2” value at PAK1/2 is “no specific inhibition”. In addition, on Stat5a/b [11], the “concentration that blocked Bcr-Abl-induced Stat5a/b phosphorylation” value worked out at 5 µM. Moreover, the Stat3 nuclear translocation result at Stat3 [12] is reported as “no demonstrable effect”.
